Measurements taken from ChEMBL document CHEMBL4190349, “Synthesis and 2D-QSAR studies of neolignan-based diaryl-tetrahydrofuran and -furan analogues with remarkable activity against Trypanosoma cruzi and assessment of the trypanothione reductase activity” (Eur J Med Chem, 2017).
Activity calls are given as the source filed them. The calls are words filed in the database; no cut-off is given here.

Experiments:
[1] = Cytotoxicity in C57BL/6 mouse spleen cells assessed as reduction in cell viability up to 250 uM incubated for 24 hrs by propidium iodide staining based flow cytometry
Method in brief: (§1)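 Spleen cells from C57BL/6 mice, after red-cell lysis with Tris–NH4Cl, in RPMI with 5% FBS, seeded at 6.5×10^6/mL. Exposed 24 h at 37°C to 250 to 1.50 µM. Stained with 10 µg/mL propidium iodide and read by flow cytometry. 1% Tween 20 was the death control. Run in triplicate.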

Trypanosoma cruzi [2] = assay: Antitrypanosomal activity against Trypanosoma cruzi Tulahuen trypomastigotes expressing beta-galactosidase gene incubated for 4 days by beta-galactosidase mediated CPRG substrate hydrolysis assay; assay type: functional, organism-based; conditions: 96 h
Method in brief: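 Tulahuen lacZ (β-galactosidase-expressing) cell-derived trypomastigotes, 5×10^5 per well, exposed 4 days at 37°C to serial concentrations 500 to 3.75 µM. Then PBS with 0.5% Triton X-100 and 100 µM CPRG was added, followed by 4 h at 37°C. Absorbance at 570 nm reflects viability. Run in duplicate. EC50 comes from dose-response curves.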

Trypanosoma cruzi [3] = assay: Antitrypanosomal activity against Trypanosoma cruzi Y trypomastigotes; assay type: functional, organism-based
Method in brief: (§2)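 Y strain trypomastigotes plated at 1×10^6 parasites/mL and exposed to serial concentrations of 500 to 3.75 µM. After 24 h, parasites were removed and counted in a Neubauer chamber. EC50 comes from dose-response curves.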

Trypanosoma cruzi [4] = assay: Antitrypanosomal activity against Trypanosoma cruzi Tulahuen amastigotes expressing beta-galactosidase gene infected in LLC-MK2 cells incubated for 4 days after 4 hrs post infection by beta-galactosidase mediated CPRG substrate hydrolysis assay; assay type: functional, organism-based; conditions: in the assay text read “24 hrs post infection” for “4 hrs post infection”
Method in brief: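 LLC-MK2 cells in phenol-red-free RPMI 1640 with 5% FBS, seeded at 2×10^4 cells/mL for 24 h. Infected with Tulahuen lacZ trypomastigotes (3:1 parasite:cell) at 37°C and washed at 4 h. Compounds (500 to 0.24 µM) added 24 h post-infection for 4 days at 37°C. After washing, Triton X-100/100 µM CPRG lysis, 4 h at 37°C, A570. Untreated infected wells were controls.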

[5] = target: Trypanothione reductase (Trypanosoma cruzi) (UniProt P28593); assay: (§3) Inhibition of Trypanosoma cruzi trypanothione reductase expressed in Escherichia coli BL21 (DE3) pre-incubated for 30 mins using TS2 substrate in presence of NADPH by colorimetric microplate assay
Trypanothione reductase (Trypanosoma cruzi), sequence (P28593 whole entry, looked up): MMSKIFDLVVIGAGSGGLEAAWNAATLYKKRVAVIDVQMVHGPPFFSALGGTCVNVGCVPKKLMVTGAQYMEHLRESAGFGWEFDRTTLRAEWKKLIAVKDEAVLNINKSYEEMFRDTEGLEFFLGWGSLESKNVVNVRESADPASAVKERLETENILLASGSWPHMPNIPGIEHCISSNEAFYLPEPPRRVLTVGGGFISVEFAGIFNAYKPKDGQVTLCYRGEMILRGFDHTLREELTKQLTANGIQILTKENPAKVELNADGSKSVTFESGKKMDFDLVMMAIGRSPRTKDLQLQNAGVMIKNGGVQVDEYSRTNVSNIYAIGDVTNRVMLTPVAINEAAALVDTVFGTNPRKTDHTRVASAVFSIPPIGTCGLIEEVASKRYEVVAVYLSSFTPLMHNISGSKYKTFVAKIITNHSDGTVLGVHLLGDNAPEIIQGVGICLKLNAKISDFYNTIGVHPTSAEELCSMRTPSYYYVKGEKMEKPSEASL
Method in brief: (§4)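 Recombinant T. cruzi TR expressed in E. coli BL21DE3 and affinity-purified. Assay: TcTR 5 m-unit, 40 mM HEPES pH 7.5, 0.15 mM NADPH, 1 mM EDTA, 1 µM TS2, compounds in DMSO (final 1% DMSO control). Pre-incubated 30 min at 27°C, then DTNB added, and A412 read every 5 min for 30 min.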

[6] = Selectivity index, ratio of CC50 for cytotoxicity in C57BL/6 spleen cells to EC50 for Antitrypanosomal activity against Trypanosoma cruzi Tulahuen trypomastigotes; assay type: toxicity, cell-based; conditions: C57BL/6, mouse, read-out: Ratio CC50/EC50
[7] = Cytotoxicity in C57BL/6 mouse spleen cells assessed as reduction in cell viability incubated for 24 hrs by propidium iodide staining based flow cytometry; method in brief: as §1
Trypanothione reductase = Trypanothione reductase (Trypanosoma cruzi, UniProt P28593); assay: as §3; method in brief: as §4
Trypanothione reductase, sequence (P28593 whole entry): as the sequence (P28593 whole entry, looked up) above

Trypanosoma cruzi [8] = assay: Antitrypanosomal activity against Trypanosoma cruzi Y trypomastigotes assessed as induction of parasite lysis; assay type: functional, organism-based; method in brief: as §2
Trypanosoma cruzi [9] = assay: Antitrypanosomal activity against Trypanosoma cruzi; assay type: functional, organism-based
Trypanosoma cruzi [10] = assay: Growth inhibition of Trypanosoma cruzi amastigotes at 20 ug/ml; assay type: functional; conditions: read-out: GI

| SMILES | EC50 (Trypanosoma cruzi [2]) [µM] | IC50 (Trypanosoma cruzi [2]) [µM] | Activity [1] | also measured |
| --- | --- | --- | --- | --- |
| c1ccc(C2CCC(c3ccccc3)O2)cc1 (stereo unspecified) | 37.3 | 37.3 | Non-Toxic | – |
| c1ccc(-c2ccc(-c3ccccc3)o2)cc1 | 21 | 21 | – | selectivity ratio [6]: 9.2; CC50 at 24 h [7]: 194 µM |
| COc1ccc(C(O)CCC(O)c2ccccc2)cc1 (stereo unspecified) | 68.1 | 68.1 | Non-Toxic | – |
| COc1ccc(C(=O)CCC(=O)c2ccccc2)cc1OC | 36 | 36 | Non-Toxic | – |
| COc1ccc(C(O)CCC(O)c2ccccc2)cc1OC (stereo unspecified) | 83.1 | 83.2 | Non-Toxic | – |
| COc1ccc(C(O)CCC(O)c2ccccc2)c(OC)c1 (stereo unspecified) | 19.9 | 19.9 | – | selectivity ratio [6]: 11.9; CC50 at 24 h [7]: 236 µM |
| O=C(CCC(=O)c1ccccc1)c1ccccc1 | 199 | 199 | – | selectivity ratio [6]: 1.1; CC50 at 24 h [7]: 220 µM |
| COc1cccc(C(O)C#CC(O)c2ccccc2)c1 (stereo unspecified) | 39.1 | 39.1 | Non-Toxic | – |
| COc1cccc(C(O)CCC(O)c2ccccc2)c1 (stereo unspecified) | 193 | 193 | Non-Toxic | – |
| COc1cc(C(O)CCC(O)c2ccccc2)cc(OC)c1OC (stereo unspecified) | 77.5 | 77.4 | – | selectivity ratio [6]: 1.5; CC50 at 24 h [7]: 115 µM |
| COc1cc(OC)cc(C(O)CCC(O)c2ccccc2)c1 (stereo unspecified) | 67.6 | 67.6 | Non-Toxic | – |
| COc1cc([C@@H]2O[C@@H](c3cc(OC)c(OC)c(OC)c3)[C@H](C)[C@H]2C)cc(OC)c1OC [GRANDISIN] | 28.6 | – | – | EC50 (Trypanosoma cruzi [8]): 3.7 µM |
| COc1ccc(C2CCC(c3ccccc3)O2)cc1OC (stereo unspecified) | 24.6 | 24.6 | Non-Toxic | – |
| COc1ccc(C(O)C#CC(O)c2ccccc2)c(OC)c1 (stereo unspecified) | 37.9 | 37.8 | Non-Toxic | – |
| COc1cc(-c2ccc(-c3ccccc3)o2)cc(OC)c1OC | 29.1 | 29.1 | Non-Toxic | – |
| COc1cc(C2CCC(c3ccccc3)O2)cc(OC)c1OC (stereo unspecified) | 26.2 | 26.2 | Non-Toxic | – |
| OC(CCC(O)c1ccccc1)c1ccccc1 (stereo unspecified) | 33.2 | 33.2 | – | selectivity ratio [6]: 5; CC50 at 24 h [7]: 166 µM |
| COc1cc([C@@H]2O[C@@H](c3cc(OC)c(OCc4ccccc4)c(OC)c3)C(CO)=C2C)cc(OC)c1OC | – | – | – | EC50 (Trypanosoma cruzi [9]): 1.5 µM |
| COc1ccc(-c2ccc(-c3ccc(OC)c(OC)c3)o2)cc1OC | – | – | – | inhibition of growth at 20 µg/mL (Trypanosoma cruzi [10]): 65% |
| NS(=O)(=O)c1ccc(-c2ccco2)cc1 | – | – | – | inhibition of growth at 20 µg/mL (Trypanosoma cruzi [10]): 70% |
| COc1cc(C(=O)CCC(=O)c2ccccc2)cc(OC)c1OC | 36.9 | 36.9 | Non-Toxic | – |
| O=C(Cn1ccnc1[N+](=O)[O-])NCc1ccccc1 [BENZNIDAZOLE] | 1.65 | – | – | EC50 (Trypanosoma cruzi [3]): 0.04 µM |

The remaining compounds from weak to strong by EC50 (Trypanosoma cruzi [2]), led by results:

| EC50 (Trypanosoma cruzi [2]) [µM] | IC50 (Trypanosoma cruzi [2]) [µM] | SMILES | Activity [1] | also measured |
| --- | --- | --- | --- | --- |
| 18.7 | 18.7 | OC(C#CC(O)c1ccccc1)c1ccccc1 (stereo unspecified) | Non-Toxic | – |
| 18.3 | 18.3 | COc1cccc(C(=O)CCC(=O)c2ccccc2)c1 | Non-Toxic | – |
| 15.9 | 15.9 | COc1ccc(C(=O)CCC(=O)c2ccccc2)cc1 | Non-Toxic | – |
| 14 | 14 | COc1ccc(C(O)C#CC(O)c2ccccc2)cc1 (stereo unspecified) | Non-Toxic | – |
| 12.1 | 12.1 | COc1cc(OC)cc(C2CCC(c3ccccc3)O2)c1 (stereo unspecified) | Non-Toxic | – |
| 9.07 | 9.08 | COc1ccc(C2CCC(c3ccccc3)O2)cc1 (stereo unspecified) | Non-Toxic | – |
| 8.98 | 8.97 | COc1ccc(C(O)C#CC(O)c2ccccc2)cc1OC (stereo unspecified) | Non-Toxic | – |
| 7.79 | 7.8 | COc1ccc(C(=O)CCC(=O)c2ccccc2)c(OC)c1 | Non-Toxic | EC50 (Trypanosoma cruzi [3]): 1.76 µM |
| 4.98 | 4.98 | COc1cc(OC)cc(C(O)C#CC(O)c2ccccc2)c1 (stereo unspecified) | – | selectivity ratio [6]: 15.8; CC50 at 24 h [7]: 78.6 µM |
| 4.88 | 4.88 | COc1cc(C(O)C#CC(O)c2ccccc2)cc(OC)c1OC (stereo unspecified) | Non-Toxic | EC50 (Trypanosoma cruzi [3]): 97.1 µM |
| 4.75 | 4.75 | COc1ccc(-c2ccc(-c3ccccc3)o2)cc1 | Non-Toxic | EC50 (Trypanosoma cruzi [3]): 19.2 µM; EC50 (Trypanosoma cruzi [4]): 127 µM; IC50 (Trypanothione reductase): 7.4 µM |
| 3.34 | 3.34 | COc1cccc(-c2ccc(-c3ccccc3)o2)c1 | Non-Toxic | EC50 (Trypanosoma cruzi [3]): 34.2 µM; EC50 (Trypanosoma cruzi [4]): 126 µM; IC50 (Trypanothione reductase): 8.9 µM |
| 2.67 | – | COc1ccc([C@H]2O[C@@H](c3ccc(OC)c(OC)c3)[C@H](C)[C@H]2C)cc1OC [VERAGUENSIN] | – | EC50 (Trypanosoma cruzi [8]): 2.3 µM |
| 2.29 | 2.29 | COc1cccc(C2CCC(c3ccccc3)O2)c1 (stereo unspecified) | Non-Toxic | EC50 (Trypanosoma cruzi [3]): 34.2 µM; EC50 (Trypanosoma cruzi [4]): 126 µM |
| 1.69 | 1.69 | COc1cc(OC)cc(C(=O)CCC(=O)c2ccccc2)c1 | Non-Toxic | EC50 (Trypanosoma cruzi [3]): 15.9 µM |
| 1.34 | 1.34 | COc1ccc(-c2ccc(-c3ccccc3)o2)cc1OC | Non-Toxic | EC50 (Trypanosoma cruzi [3]): 32.6 µM; EC50 (Trypanosoma cruzi [4]): 126 µM; IC50 (Trypanothione reductase): 19.2 µM |
| 1.12 | 1.12 | COc1ccc(-c2ccc(-c3ccccc3)o2)c(OC)c1 | Non-Toxic | EC50 (Trypanosoma cruzi [3]): 35.9 µM; EC50 (Trypanosoma cruzi [4]): 19 µM; IC50 (Trypanothione reductase): 17.7 µM |
| 0.75 | 0.75 | COc1ccc(C2CCC(c3ccccc3)O2)c(OC)c1 (stereo unspecified) | Non-Toxic | EC50 (Trypanosoma cruzi [3]): 1.05 µM; EC50 (Trypanosoma cruzi [4]): 19.8 µM |
| 0.01 | – | COc1cc(OC)cc(-c2ccc(-c3ccccc3)o2)c1 | Non-Toxic | EC50 (Trypanosoma cruzi [3]): 4.08 µM; EC50 (Trypanosoma cruzi [4]): 133 µM; inhibition [5]: inactive |
